According to paper PMC3700807 (Planta medica, 2011):
In brackets after ≈: the same amount, converted by molar mass. Each block holds one compound with its values, some of them ahead of it.

Key:
[1] = test system: Leishmania donovani axenic amastigotes; experiment: Antileishmanial assay, axenic amastigotes; format: cell-based; conditions: Leishmania donovani, 72 h, read-out: Leishmania donovani Axenic Amastigotes IC90
[2] = test system: Aspergillus fumigatus (ATCC 204305); experiment: Antimicrobial susceptibility assay, A. fumigatus; format: cell-based; conditions: Aspergillus fumigatus
Procedure, shortened: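 Broth-dilution susceptibility test in medium with 5% Alamar Blue for growth detection. Amphotericin B was the drug control in each assay. IC50 (50% inhibition vs controls) was curve-fitted from duplicate readings. MIC is the lowest concentration with no detectable growth. For MFC, 5 μL from each clear well was moved to agar and incubated until growth appeared.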

[3] = test system: Candida albicans (ATCC 90028); experiment: Antimicrobial susceptibility assay, C. albicans; format: cell-based; conditions: Candida albicans
Procedure, shortened: (§1)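 Yeasts were tested by a modified CLSI broth-dilution method, with growth monitored by optical density. Amphotericin B was the drug control in each assay. IC50 (50% inhibition vs controls) was curve-fitted from duplicate readings. MIC is the lowest concentration allowing no detectable growth. For MFC, 5 μL from each clear well was plated on agar and incubated until growth was seen.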

[4] = test system: Cryptococcus neoformans (ATCC 90113); experiment: Antimicrobial susceptibility assay, C. neoformans; format: cell-based; conditions: Cryptococcus neoformans
Procedure, shortened: as §1

[5] = test system: Leishmania donovani amastigotes in THP1 macrophage cultures; experiment: Antileishmanial macrophage-amastigote assay; format: cell-based; conditions: Leishmania donovani, THP-1, read-out: Leishmania donovani Macrophage-Amastigotes IC50, amastigotes in THP1 macrophage cultures; mean ± S.D. of three observations
[6] = Cytotoxicity to PMA transformed THP1 cells; format: cell-based; conditions: human, PMA transformed THP1 cells
[7] = test system: Plasmodium falciparum D6 (chloroquine-sensitive clone); experiment: In vitro antiplasmodial assay; format: cell-based; conditions: Plasmodium falciparum, D6, read-out: P. falciparum D6 IC50
[8] = test system: Plasmodium falciparum W2 (chloroquine-resistant clone); experiment: In vitro antiplasmodial assay; format: cell-based; conditions: Plasmodium falciparum, W2, read-out: P. falciparum W2 IC50
[9] = test system: Mycobacterium intracellulare (ATCC 23068); experiment: Antimicrobial susceptibility assay, M. intracellulare; format: cell-based; conditions: Mycobacterium intracellulare
Procedure, shortened: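 Mycobacterium intracellulare (ATCC 23068) was tested by a modified broth susceptibility method, with growth detected in medium containing 5% Alamar Blue. IC50 was fitted against untreated controls from duplicate readings. MIC was taken as the lowest concentration with no detectable growth. For MBC, clear wells were subcultured onto agar and incubated until growth appeared. Ciprofloxacin was included as the drug control in each assay.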

[10] = test system: Staphylococcus aureus (ATCC 29213); experiment: Antimicrobial susceptibility assay, S. aureus; format: cell-based; conditions: Staphylococcus aureus
Procedure, shortened: (§2)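 Bacteria were tested by a modified CLSI broth-dilution method, with growth read as optical density. Ciprofloxacin was the drug control in each assay. IC50 (50% inhibition relative to controls) was fitted from duplicate readings. MIC is the lowest concentration with no detectable growth. For MBC, 5 μL from each clear well was transferred to agar and incubated until growth appeared.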

[11] = test system: methicillin-resistant S aureus (MRSA, ATCC 33591); experiment: Antimicrobial susceptibility assay, MRSA; format: cell-based, Staphylococcus aureus; conditions: Staphylococcus aureus, ATCC33591|MRSA
Procedure, shortened: as §2

[12] = test system: Plasmodium falciparum D6 (chloroquine-sensitive clone); conditions: data reported previously; cited from earlier work
[13] = test system: Leishmania donovani promastigotes; experiment: Antileishmanial assay, promastigotes; format: cell-based; conditions: Leishmania donovani, 72 h, read-out: Leishmania donovani Promastigotes IC90
VERO cells = VERO cells cytotoxicity; data reported previously; cited from earlier work
[14] = test system: Plasmodium falciparum W2 (chloroquine-resistant clone); conditions: data reported previously; cited from earlier work

IC90 [1]: 0.97 ± 0.14 µg/mL (≈ 1.05 µM) | IC50 ([2]; ATCC204305, read-out: A. fumigatus IC50): 0.72 µg/mL (≈ 0.779 µM) | MIC ([2]; ATCC204305, read-out: A. fumigatus MIC): 1.25 µg/mL (≈ 1.35 µM) | IC50 ([3]; ATCC90028, read-out: C. albicans IC50): 0.13 µg/mL (≈ 0.141 µM) | IC50 ([4]; ATCC90113, read-out: C. neoformans IC50): 0.32 µg/mL (≈ 0.346 µM) | MIC ([4]; ATCC90113, read-out: C. neoformans MIC): 1.25 µg/mL (≈ 1.35 µM) | IC50 [5]: 0.14 ± 0.02 µg/mL (≈ 0.152 µM)
Compound: C[C@@H]1[C@H](O)[C@@H](C)/C=C/C=C/C=C/C=C/C=C/C=C/C=C/[C@H](O[C@@H]2O[C@H](C)[C@@H](O)[C@H](N)[C@@H]2O)C[C@@H]2O[C@](O)(C[C@@H](O)C[C@@H](O)[C@H](O)CC[C@@H](O)C[C@@H](O)CC(=O)O[C@H]1C)C[C@H](O)[C@H]2C(=O)O [Amphotericin B, reference compound]
MFC ([2]; ATCC204305, read-out: A. fumigatus MFC): 2.5 µg/mL (≈ 2.71 µM) | MFC ([3]; ATCC90028, read-out: C. albicans MFC): 0.63 µg/mL (≈ 0.682 µM) | MFC ([4]; ATCC90113, read-out: C. neoformans MFC): 1.25 µg/mL (≈ 1.35 µM) | IC50 [6]: 3.34 ± 0.41 µg/mL (≈ 3.61 µM) | IC90 [6]: 8.05 ± 1.33 µg/mL (≈ 8.71 µM)

Compound: C[C@@H]1CC[C@H]2[C@@H](C)C(=O)O[C@@H]3O[C@@]4(C)CC[C@@H]1[C@]32OO4 [Artemisinin]
IC50 [7]: 0.016 µg/mL (≈ 0.0567 µM) | IC50 [8]: 0.017 µg/mL (≈ 0.0602 µM)

Compound: CCN(CC)CCCC(C)Nc1ccnc2cc(Cl)ccc12 (centres unmarked) [Chloroquine]
IC50 [7]: 0.017 µg/mL (≈ 0.0531 µM) | IC50 [8]: 0.14 µg/mL (≈ 0.438 µM)

IC50 ([9]; ATCC23068, read-out: M. intracellulare IC50): 0.25 µg/mL (≈ 0.754 µM) | MIC ([9]; ATCC23068, read-out: M. intracellulare MIC): 0.5 µg/mL (≈ 1.51 µM) | IC50 ([10]; ATCC29213, read-out: S. aureus IC50): 0.1 µg/mL (≈ 0.302 µM) | IC50 ([11]; read-out: MRSA IC50): 0.08 µg/mL (≈ 0.241 µM) | MIC ([11]; read-out: MRSA MIC): 0.25 µg/mL (≈ 0.754 µM)
Compound: O=C(O)c1cn(C2CC2)c2cc(N3CCNCC3)c(F)cc2c1=O [Ciprofloxacin, reference compound]
MBC ([9]; ATCC23068, read-out: M. intracellulare MBC): > 20 µg/mL | MBC ([10]; ATCC29213, read-out: S. aureus MBC): > 20 µg/mL | MBC ([11]; read-out: MRSA MBC): 1 µg/mL (≈ 3.02 µM)

Compound: C[C@@H]1N[C@H](CCCCCCCCCCc2cc(CCCCCCCCCC[C@@H]3CC[C@H](O)[C@@H](C)N3)c3[n+](c2)CCC3)CC[C@H]1O [Compound 2, prosopilosidine]
IC90 [1]: 25.4 ± 5.3 µg/mL | P. falciparum D6 IC50 [12]: 0.039 ± 0.002 µg/mL | IC90 [13]: 4.17 ± 0.54 µg/mL | VERO IC50 (VERO cells): >23.8 µg/mL | P. falciparum W2 IC50 [14]: 0.095 ± 0.002 µg/mL | IC50 [5]: 3.23 ± 0.54 µg/mL | IC50 [6]: 9.49 ± 2.25 µg/mL | IC90 [6]: > 20 µg/mL
